From ChEMBL document CHEMBL2331506, “Design, synthesis, antiviral and cytostatic evaluation of novel isoxazolidine nucleotide analogues with a carbamoyl linker” (Bioorg Med Chem, 2013) come the findings set out here.

Molecules are shown by their SMILES. pIC50: −log10 of the molar value. Activity calls are given as the source filed them. The rule behind the calls is not given here.

One data set relates to K562. In words: Cytotoxicity against human K562 cells. The data set is classed as functional, cell-based.
For data set [1], the system named is HeLa. The experiment in a line: Cytotoxicity against human HeLa cells. The data set is classed as functional, cell-based.
The test system of data set [2] is Human alphaherpesvirus 1. The experiment in a line: Antiviral activity against thymidine kinase-deficient, ACV-resistant Herpes simplex virus 1 KOS infected in human HEL cells assessed as reduction of virus-induced cytopathogenicity at 250 uM. The data set is classed as functional, organism-based. The procedure, abridged:
(§1)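 Confluent cell monolayers were infected with 100 CCID50 of virus while exposed to varying compound concentrations. Cytopathicity was scored once it was complete in untreated infected controls. EC50 was taken as the concentration that reduced virus-induced cytopathogenicity by 50%.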
In general terms: Protection from cytopathic effect is a common read-out in antiviral testing.

The next data set has as its system Human alphaherpesvirus 2. In words: Antiviral activity against Herpes simplex virus 2 G infected in human HEL cells assessed as reduction of virus-induced cytopathogenicity at 250 uM. The data set is classed as functional, organism-based. Particulars: strain G. In short, it runs like this:
(§2)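 Confluent monolayers (HEL fibroblasts, Vero, or HeLa cells as listed) were infected with 100 CCID50 of virus in the presence of varying compound concentrations. Virus-induced cytopathicity or plaque formation was scored once cytopathicity was complete in untreated infected controls. EC50 was taken as the concentration reducing cytopathogenicity or plaque formation by 50%.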

The subject of a further data set is Feline coronavirus. The experiment in a line: Antiviral activity against Feline coronavirus infected in cat CRFK cells assessed as reduction of virus-induced cytopathogenicity at 250 uM. The data set is classed as functional, organism-based.
The subject of data set [3] is Human alphaherpesvirus 1. The experiment in a line: Antiviral activity against Herpes simplex virus 1 KOS infected in human HEL cells assessed as reduction of virus-induced cytopathogenicity at 250 uM. The data set is classed as functional, organism-based. In short, it runs like this: as §2
A further data set has as its system Sindbis virus. In words: Antiviral activity against Sindbis virus infected in african green monkey Vero cells assessed as reduction of virus-induced cytopathogenicity at 250 uM. The data set is classed as functional, organism-based. In short, it runs like this:
as §2

Data set [4] has as its system Human immunodeficiency virus 1. The experiment in a line: Antiviral activity against Human immunodeficiency virus 1 3B infected in human CEM cells assessed as reduction of virus-induced giant cell formation at 250 uM after 4 to 5 days. In kind it is functional, organism-based. The following applies: CCRF-CEM. The procedure, abridged:
(§3)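 CEM cells at 3 × 10^5 cells/mL were infected with HIV at 100 CCID50 per mL in the presence of compound dilutions. They were held 4–5 days at 37 °C in humidified CO2. Syncytium (giant cell) formation was scored microscopically, and EC50 was taken as the concentration inhibiting giant cell formation by 50%.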

The subject of a further data set is Coxsackievirus B4. The experiment in a line: Antiviral activity against Coxsackievirus B4 infected in african green monkey Vero cells assessed as reduction of virus-induced cytopathogenicity at 250 uM. The data set is classed as functional, organism-based. The procedure, abridged: as §2
The test system of a further data set is Human respirovirus 3. The experiment in a line: Antiviral activity against Parainfluenza virus 3 infected in african green monkey Vero cells assessed as reduction of virus-induced cytopathogenicity at 250 uM. In kind it is functional, organism-based. In short, it runs like this:
as §2

The test system of data set [5] is Vesicular stomatitis virus. The experiment in a line: Antiviral activity against Vesicular stomatitis virus infected in human HeLa cells assessed as reduction of virus-induced cytopathogenicity at 250 uM. In kind it is functional, organism-based. The procedure, abridged: as §1
The subject of the next data set is Vero. In words: Cytotoxicity against african green monkey Vero cells assessed as alteration of cell morphology up to 100 uM by microscopic analysis. The data set is classed as cell-based. Particulars: chlorocebus sabaeus. The procedure, abridged:
(§4)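 Uninfected host-cell cultures were exposed to compound and examined by microscopy. Cytotoxicity was expressed as the minimum cytotoxic concentration (MCC) causing a microscopically detectable alteration of normal cell morphology.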

Data set [6] deals with Respiratory syncytial virus. The experiment in a line: Antiviral activity against Respiratory syncytial virus long infected in human HeLa cells assessed as reduction of virus-induced cytopathogenicity at 250 uM. The data set is classed as functional, organism-based. The procedure, abridged: as §2
The subject of data set [7] is HeLa. In words: Cytotoxicity against human HeLa cells assessed as alteration of cell morphology up to 100 uM by microscopic analysis. In kind it is cell-based. In short, it runs like this: as §4
Data set [8] relates to Influenza A virus. In words: Antiviral activity against Influenza A virus H3N2 infected in dog MDCK cells assessed as reduction of virus-induced cytopathogenicity at 250 uM. In kind it is functional, organism-based. The procedure, abridged:
as §1

A further data set concerns MDCK. In words: Cytotoxicity against dog MDCK cells assessed as alteration of cell morphology up to 100 uM by microscopic analysis. The data set is classed as cell-based, Canis lupus familiaris. The procedure, abridged: as §4
The subject of the next data set is CCRF-CEM. In words: Cytostatic activity against human CEM cells assessed as inhibition of cell proliferation after 72 hrs by Coulter counter analysis. In kind it is functional, cell-based. The procedure, abridged:
(§5)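 Each well received (5–7.5) × 10^4 tumor cells plus compound. L1210 cells grew 48 h and CEM and HeLa cells grew 72 h, at 37 °C in humidified CO2. Cells were then counted electronically, and IC50 was taken as the concentration inhibiting proliferation by 50%.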

The subject of data set [9] is Human immunodeficiency virus 2. The experiment in a line: Antiviral activity against Human immunodeficiency virus 2 ROD infected in human CEM cells assessed as reduction of virus-induced giant cell formation at 250 uM after 4 to 5 days. The following applies: CCRF-CEM. The data set is classed as functional, organism-based. The procedure, abridged: as §3
Data set [10] deals with Vesicular stomatitis virus. The experiment in a line: Antiviral activity against Vesicular stomatitis virus infected in human HEL cells assessed as reduction of virus-induced cytopathogenicity at 250 uM. In kind it is functional, organism-based. In short, it runs like this: as §1
Data set [11] deals with Mammalian orthoreovirus 1. In words: Antiviral activity against Reovirus 1 infected in african green monkey Vero cells assessed as reduction of virus-induced cytopathogenicity at 250 uM. In kind it is functional, organism-based. The procedure, abridged: as §2
Data set [12] concerns Influenza A virus. In words: Antiviral activity against Influenza A virus H1N1 infected in dog MDCK cells assessed as reduction of virus-induced cytopathogenicity at 250 uM. The data set is classed as functional, organism-based. The procedure, abridged:
as §1

For the next data set, the system named is Influenza B virus. In words: Antiviral activity against Influenza B virus infected in dog MDCK cells assessed as reduction of virus-induced cytopathogenicity at 250 uM. The data set is classed as functional, organism-based. In short, it runs like this:
as §1

In another data set the test system is Felid alphaherpesvirus 1. In words: Antiviral activity against Feline herpes virus infected in cat CRFK cells assessed as reduction of virus-induced cytopathogenicity at 250 uM. In kind it is functional, organism-based.
Data set [13] in a line: Cytotoxicity against cat CRFK cells assessed as alteration of cell morphology up to 100 uM by microscopic analysis. The data set is classed as cell-based, Felis catus. In short, it runs like this:
as §4

Another data set relates to HEL. In words: Cytotoxicity against human HEL cells assessed as alteration of cell morphology up to 100 uM by microscopic analysis. The data set is classed as cell-based. The procedure, abridged: as §4
In a further data set the test system is L1210. In words: Cytostatic activity against mouse L1210 cells assessed as inhibition of cell proliferation after 48 hrs by Coulter counter analysis. In kind it is functional, cell-based. Particulars: L1210, 48 h. The procedure, abridged:
as §5

The subject of a further data set is Punta Toro virus. In words: Antiviral activity against Punta Toro virus infected in african green monkey Vero cells assessed as reduction of virus-induced cytopathogenicity at 250 uM. The data set is classed as functional, organism-based. In short, it runs like this:
as §2

Data set [14] relates to HeLa. The experiment in a line: Cytostatic activity against human HeLa cells assessed as inhibition of cell proliferation after 72 hrs by Coulter counter analysis. The data set is classed as functional, cell-based. In short, it runs like this:
as §5

Usually pIC50 stands for −log10 of the IC50, conventionally taken in molar units. Molecule `CCOP(=O)(OCC)C1CC(c2ccc3ccccc3c2)ON1C` (centres undefined) had a pIC50 in the data set with K562 of 4.05.
In the data set with HeLa [1], `CCOP(=O)(OCC)C1CC(c2cccc3ccccc23)ON1C` (centres undefined) had a negative-log IC50 (pIC50) of 4.30.
On to `CCOP(=O)(OCC)[C@@H]1C[C@H](C(=O)Nc2ccc(Cl)cc2)ON1C` (mixture of isomers), for which the inhibition entry (in the data set with Human alphaherpesvirus 1 [2]; in the data set with Human alphaherpesvirus 2; in the data set with Feline coronavirus; with Human alphaherpesvirus 1 [3]; with Sindbis virus; in data set [4]) was “inactive” each time. In addition, the inhibition result (in the data set on Coxsackievirus B4; in the data set with Human respirovirus 3; in [5]; in [6]; with Influenza A virus [8]; in data set [9]) was “inactive” each time. Also, the inhibition result (in data set [10]; in data set [11]; in the data set with Influenza A virus [12]; in the data set with Influenza B virus; in the data set with Felid alphaherpesvirus 1; in the data set on Punta Toro virus) was “inactive” each time. The Activity result (with Vero; in the data set with HeLa [7]; in the data set with MDCK; in data set [13]; in the data set with HEL) was “Non-toxic” throughout. In addition, the figures for the pIC50 in the data set on CCRF-CEM, with L1210 and in the data set with HeLa [14] were no more than 3.60, 3.77 and less than 3.60, respectively.
As for `CCOP(=O)(OCC)[C@@H]1C[C@H](C(=O)Nc2cccc(F)c2)ON1C` (mixture of isomers), the inhibition entry (in the data set with Human alphaherpesvirus 1 [2]; in the data set with Human alphaherpesvirus 2; with Feline coronavirus; in the data set on Human alphaherpesvirus 1 [3]; in the data set on Sindbis virus; in data set [4]) was “inactive” each time. Further, the inhibition result (in the data set on Coxsackievirus B4; in the data set on Human respirovirus 3; in data set [5]; in [6]; in the data set with Influenza A virus [8]; in data set [9]) was “inactive” throughout. Also, the inhibition result (in data set [10]; in data set [11]; in the data set with Influenza A virus [12]; in the data set with Influenza B virus; in the data set on Felid alphaherpesvirus 1; in the data set on Punta Toro virus) was “inactive” each time. For the same molecule, the Activity result (in the data set with Vero; with HeLa [7]; with MDCK; in data set [13]; in the data set with HEL) was “Non-toxic” in each case. Also, the pIC50 in the data set on CCRF-CEM is no more than 3.60; in the data set with L1210, 3.64; with HeLa [14], no more than 3.60.
